Assays:
Format in all cases: functional
Leishmania tropica [1] = assay: Percentage of growth inhibition of multidrug resistance Leishmania tropica Lines at 15 uM; Value ranges from 0 to 6%
How it was run: (§1)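 Log-phase MDR promastigotes were plated at 3 × 10⁵ cells/well in RPMI 1640-modified medium with 20% FBS and 150 µM DNM. Sesquiterpenes (DMSO stocks diluted in medium) were added and cells kept 72 h at 28 °C. MTT was added for 4 h, formazan dissolved in 20% SDS and A540 read. Growth inhibition is relative to DNM-treated controls without modulator.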

Leishmania tropica [2] = assay: Percentage of growth inhibition of wild type Leishmania tropica Lines at 3 uM.
How it was run: (§2)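 Intrinsic toxicity on the wild-type L. tropica LRC clone, with no DNM present. Log-phase promastigotes were plated at 3 × 10⁵ cells/well in RPMI 1640-modified medium with 20% FBS, with sesquiterpene diluted from DMSO stocks, for 72 h at 28 °C. MTT was added for 4 h, then 20% SDS, and A540 read. Percent growth inhibition is taken against untreated control absorbance.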

Leishmania tropica [3] = assay: Percentage of growth inhibition of multidrug resistance Leishmania tropica Lines at 7 uM; Value ranges from 0 to 6%; how it was run: as §1
Leishmania tropica [4] = assay: Percentage of growth inhibition of multidrug resistance Leishmania tropica Lines at 3 uM.; how it was run: as §1
Leishmania tropica [5] = assay: (§3) Percentage of growth inhibition of wild type Leishmania tropica lines at 15 uM; how it was run: as §2
Leishmania tropica [6] = assay: Percentage of growth inhibition of wild type Leishmania tropica Lines at 7 uM.; how it was run: as §2
Leishmania tropica [7] = assay: Percentage of growth inhibition of multidrug resistance Leishmania tropica Lines at 1 uM.; how it was run: as §1
Leishmania tropica [8] = assay: Percent growth inhibition of wild type Leishmania tropica at 1 uM; how it was run: as §2
Leishmania tropica [9] = assay: Percentage of growth inhibition of multidrug resistance Leishmania tropica Lines at 15 uM; how it was run: as §1
Leishmania tropica [10] = assay: Percentage of growth inhibition of multidrug resistance Leishmania tropica Lines at 3 uM; how it was run: as §1
Leishmania tropica [11] = assay: Percentage of growth inhibition of multidrug resistance Leishmania tropica Lines at 1 uM; how it was run: as §1
Leishmania tropica [12] = assay: as §3; remark: listed apart in the source
How it was run: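 WT L. tropica LRC-strain promastigotes (log phase, RPMI 1640-modified medium + 20% heat-inactivated FBS, 28 °C) seeded at 3 × 10⁵ cells/well and exposed without DNM to sesquiterpenes diluted from DMSO stocks. After 72 h at 28 °C, MTT (5 mg/mL in PBS) was added for 4 h, formazan dissolved in 20% SDS, A540 read. Growth inhibition (%) calculated relative to untreated control absorbance.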

Leishmania tropica [13] = assay: Percentage of growth inhibition of multidrug resistance Leishmania tropica Lines at 7 uM.; how it was run: as §1
Leishmania tropica [14] = assay: Percentage of growth inhibition of wild type Leishmania tropica lines at 3 uM; Value ranges from 0 to 6%; how it was run: as §2
Leishmania tropica [15] = assay: Percentage of growth inhibition of wild type Leishmania tropica lines at 7 uM; Value ranges from 0 to 6%; how it was run: as §2

SMILES	inhibition at 15 µM (Leishmania tropica [1])	inhibition at 3 µM (Leishmania tropica [2])	inhibition at 7 µM (Leishmania tropica [3])	inhibition at 3 µM (Leishmania tropica [4])	inhibition at 15 µM (Leishmania tropica [5])	inhibition at 7 µM (Leishmania tropica [6])	inhibition at 1 µM (Leishmania tropica [7])	inhibition at 1 µM (Leishmania tropica [8])	inhibition at 15 µM (Leishmania tropica [9])	inhibition at 3 µM (Leishmania tropica [10])	inhibition at 1 µM (Leishmania tropica [11])	inhibition at 15 µM (Leishmania tropica [12])	inhibition at 7 µM (Leishmania tropica [13])	inhibition at 3 µM (Leishmania tropica [14])	inhibition at 7 µM (Leishmania tropica [15])
CC(=O)O[C@@H]1C2C[C@H](OC(=O)c3ccco3)[C@]3(C)[C@@H](OC(C)=O)[C@@H](OC(=O)c4ccco4)C[C@](C)(O)C13OC2(C)C (some centres not stated)	6%	< 6%	6%	6%	< 6%	< 6%	< 6%	< 6%							
CC(=O)OC[C@@]12[C@@H](OC(C)=O)[C@@H](OC(C)=O)[C@@H]3OC(=O)[C@H](C)[C@@H](C)c4ncccc4C(=O)OC[C@@]4(C)OC1([C@H](OC(C)=O)C4[C@H](OC(C)=O)[C@@H]2OC(C)=O)[C@@]3(C)O	6%	< 6%	6%	< 6%	< 6%	< 6%	< 6%	< 6%							
CC(=O)O[C@H]1[C@@H](OC(=O)c2ccccc2)C[C@](C)(O)C23OC(C)(C)C(C[C@H](OC(=O)c4ccco4)[C@]12C)[C@H]3OC(=O)c1ccc([N+](=O)[O-])cc1 (some centres not stated)								< 6%	51.1%	13.5%	6.4%	10.8%	26.4%	6%	6%
COc1ccc(C(=O)O[C@@H]2C3C[C@H](OC(=O)c4ccco4)[C@]4(C)[C@@H](OC(C)=O)[C@@H](OC(=O)c5ccccc5)C[C@](C)(O)C24OC3(C)C)cc1 (some centres not stated)			6%	6%	< 6%		< 6%	< 6%	11.8%					6%	6%
